Bioassay records from PubChem BioAssay.
JMJD2C inh = inhibitors of GASC-1 histone demethylase, primary screen, biochemical, fluorescence, DELFIA europium | inhibition, % at 2.35 µM | Lysine-specific demethylase 4C (Homo sapiens), Q9H3R0 | AID 2099, 2009 | 330,000 compounds, 0.069% hits | GST-JMJD2C(1-420) H3K9me3 demethylation;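 active = more than half of a compound's replicate wells show inhibition beyond 50%, single wells judged on their own value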;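 also: signal counts dimethyl H3K9 product captured on neutravidin plate; 0% = median of DMSO wells and 100% = 0.3 times that DMSO median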
DAX1 inh-1 = DAX1 (NR0B1) inhibitors on StAR promoter, primary screen, cell-based, luminescence, SF-1 (NR5A1), full-length DAX-1 | HEK293T StAR-luciferase reporter, SF-1/DAX-1 repression relief | inhibition, % at 6.8 µM | 370,000 compounds, 1.1% hits | AID 652010, 2013;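 active = inhibition above the mean over all tested compounds plus 3 SD, cut at about 3.6% in these data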;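 also: 0% = DAX-1 cells with DMSO and 100% = cells lacking DAX-1 with DMSO; higher inhibition means more luminescence from relief of DAX-1 repression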
DAX1 inh-2 = DAX1 (NR0B1) inhibitors, primary screen, cell-based, HEK293, Gal4-DAX1, luciferase luminescence; 340,000 compounds, 0.99% hits; inhibition, % at 6.75 µM; AID 504766, 2011; Nuclear receptor subfamily 0 group B member 1 (Homo sapiens), P51843; HEK293 Gal4-DAX1 luciferase reporter;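 active = inhibition above the mean over all tested compounds plus 3 SD, cut at about 4.2% in these data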;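 also: 0% = DAX1-transfected cells with DMSO and 100% = empty-vector control cells with DMSO; inhibition shows as a rise in luminescence from relieved DAX1 repression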
NR2E3 ag-1 = NR2E3 agonists in two-hybrid cells, primary screen, cell-based, luminescence, CHO-S, Gal4-NCOR/VP16-NR2E3. luciferase. 360,000 compounds, 0.35% hits. Photoreceptor-specific nuclear receptor (Homo sapiens), Q9Y5X4. inhibition of corepressor binding, % at 3.98 µM. AID 602229, 2012;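 active = inhibition above the mean of all tested compounds plus 3 SD, cut at about 70% in these data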;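 also: 0% = DMSO with NR2E3 transfected cells and 100% = cells lacking NR2E3 construct; higher means lower luciferase signal from less NR2E3 corepressor binding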
Target sequence (Q9Y5X4 whole entry, looked up, the tested form may be a part): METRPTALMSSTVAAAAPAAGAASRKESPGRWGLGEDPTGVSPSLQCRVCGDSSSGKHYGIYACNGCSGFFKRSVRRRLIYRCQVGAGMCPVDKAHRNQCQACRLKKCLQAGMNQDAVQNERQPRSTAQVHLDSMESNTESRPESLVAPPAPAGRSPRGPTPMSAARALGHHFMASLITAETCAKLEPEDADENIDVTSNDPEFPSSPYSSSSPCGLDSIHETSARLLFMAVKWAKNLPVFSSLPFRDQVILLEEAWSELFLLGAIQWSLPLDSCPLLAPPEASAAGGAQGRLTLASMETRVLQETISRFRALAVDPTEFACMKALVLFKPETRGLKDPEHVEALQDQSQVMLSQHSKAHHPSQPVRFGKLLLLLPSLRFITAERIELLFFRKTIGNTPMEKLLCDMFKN
SMARCA2 activ = SMARCA2 (BRM) function activators, primary screen, cell-based, luminescence, high throughput | MG213 cells, MMTV-luciferase reporter, dexamethasone, overnight | activation, % at 9.1 µM | 370,000 compounds, 1% hits | AID 652017, 2013; in the data active = activation above about 7.8%;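 also: 0% = vehicle wells and 100% = reference activator wells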
NR2E3 ag-2 = inhibitors of NR2E3-RetCOR corepressor binding, primary screen, NR2E3 agonist project, biochemical, TR-FRET, GST-NR2E3, biotin-RetCOR; 1536-well; inhibition of corepressor binding, % at 4.78 µM; Photoreceptor-specific nuclear receptor (Homo sapiens), Q9Y5X4; AID 2300, 2010; 320,000 compounds, 0.12% hits;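 active = percent inhibition above the cutoff of mean plus 3 SD of all tested compounds, set per screening campaign, cut at about 20% in these data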;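 also: 0% = DMSO wells and 100% = biotin wells as full block of FRET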
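Test system – NR2E3–RetCOR corepressor complex · Quantity – NR2E3 fusion 1.35 nM · Buffer or medium – Tris pH 7.5 · Incubation – Compound–protein incubation for 5 h at 4 °C · Technique – TR-FRET, Eu(K)-anti-GST donor, streptavidin-D2 acceptor, ex 340, em 617/671 nm · Evaluation – percent inhibition of 671/617 nm emission ratio versus biotin and DMSO controls · Plate – 1536-well format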
The depositor's hits bear a star; nt = no result given. Hits are enriched below; roughly 3.2% of the tested compounds scored in any of these assays.

SMILES	JMJD2C inh	DAX1 inh-1	DAX1 inh-2	NR2E3 ag-1	SMARCA2 activ	NR2E3 ag-2
Cc1cc(C(=O)OCC(=O)Nc2ccc(F)cc2[N+](=O)[O-])c2ccccc2n1	7	0	-1	7	0	-2
Cc1cc(C2=NNC(=NC3CC3)SC2)c(C)n1-c1ccccc1	-21	-3	-5	80*	-7	nt
Cc1ccc(NC(=O)N2CCC(c3ccccc3)C2)cc1C (stereo not drawn)	3	3.6*	5.8*	-134	6	3
COC[C@H]1O[C@]2(c3ccccc3)CO[C@H]1[C@@H](/C=C/c1ccccc1)C2	nt	0	nt	nt	-3	nt
COc1ccc(C(=O)/C=C/c2ccc3c(c2)OCCO3)cc1	22	0	4	-6	0	-5
COc1ccc(S[C@]2(C(=O)N3CCN(c4ncccn4)CC3)CC(=O)N(c3ccc(OC)cc3)[C@@H]2c2ccc(OC)cc2)cc1	nt	-1	nt	nt	-3	nt
COc1ccccc1-c1noc(-c2ccccc2)n1	4	3.7*	2	-193	7	5
COc1ccc(N2CCN(CCNS(=O)(=O)c3ccccc3[N+](=O)[O-])CC2)cc1	nt	-1	nt	nt	-1	nt
COCCCN1C(=O)[C@H](CC(=O)N2CCOCC2)[C@]2(C(=O)OC)CCCCC=C12	nt	0	nt	nt	-2	nt
COc1cccc(-c2nnc(SCc3cc(C)ccc3C)n2Cc2ccco2)c1	nt	-2	nt	nt	-7	nt
Cc1ccc(CN2CCN(/N=C/c3ccccc3)CC2)cc1	-22	0	7.7*	-11	-1	4
CCCCc1nc2cc(C(=O)N3CCCCC3C(=O)OC)ccc2o1 (stereo not drawn)	-7	4.2*	1	-76	2	-3
COC(=O)[C@]12C[C@H](CC(=O)NCc3cccs3)C(=O)N(Cc3cccc4ccccc34)C1=C[C@H](COCc1ccccc1)O[C@@H]2C	nt	-1	nt	nt	-2	nt
O=C1NC(=Nc2ccc(O)cc2)S/C1=C/c1ccco1	-2	-2	-1	-62	-4	-3
CCCCN1/C(=C/c2ccc3ccccc3[n+]2CC)Sc2ccccc21	0	nt	nt	80*	nt	nt
O=C(CCc1nnc(CCCc2ccccc2)o1)NC(C1CC1)C1CC1	7	2	5.0*	-90	6	0
COc1ccc(-c2nnc(SCC(=O)N3CCN(c4ccccc4)CC3)o2)cc1OC	6	0	6.2*	2	0	3
Fc1ccc(-c2ccc3c(n2)CCCN3Cc2ccccn2)cc1	nt	3.8*	nt	nt	3	nt
Cc1cc(C(=O)NNC(C)Cc2ccccc2)no1 (stereo not drawn)	nt	1	4.3*	-21	2	nt
CCCCC(=O)Nc1ccc(C(=O)NNC(=O)c2ccc(C)c(Br)c2)cc1	8	0	-1	-4	-4	-2
CC(C)CC(C)NC(=O)c1ccc(C(F)(F)F)cc1 (stereo not drawn)	4	0	4.7*	-22	-2	1
Cc1ccnc(NC(=O)c2ccc(NC(=O)CC3SC(N4CCCC4)=NC3=O)cc2)c1 (stereo not drawn)	-3	1	1	-1	-4	-3
Cc1ccccc1CN1CCCCC(NC(=O)c2ccc(F)cc2F)C1=O (stereo not drawn)	nt	-2	nt	nt	-2	nt
CC(=O)N1c2ccccc2C(=O)NCC1C(=O)NC(C)(C)C (stereo not drawn)	nt	1	nt	nt	-1	nt
Cc1ccc(SCc2nc(-c3ccccn3)no2)cc1	5	0	1	-82	7	3
COc1ccc(/C=C2\SC(=O)N(CCC(=O)N3CCCCC3)C2=O)cc1OC	-3	0	5.8*	0	-2	0
CCOC(=O)N(C)[C@H]1C[C@H]2c3[nH]c4cccc(-c5cccc(F)c5)c4c3CCN2C(=O)[C@H]1[C@H](C)O	nt	-1	nt	nt	-2	nt
